Key:
Mus musculus [1] = assay: In Vivo detection in Mice plasma after oral administration of 41.63 mg/kg detected in the form of AZT phosphodiester 2 after 0.5 hr; type: functional, organism-based; design: dose 41.63 mg/kg
Mus musculus [2] = assay: In Vivo detection of total AZT in Mice plasma after oral administration of 41.63 mg/kg after 4 hr; type: functional, organism-based; design: dose 41.63 mg/kg
How it was run: (§1)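 Male Swiss mice (18–20 g, six weeks old) given the test substance or vehicle ([…]) by gavage as a 3 mM solution (1.5 µmol/mouse). Aortic blood was collected into heparinized tubes at 0.5–48 h and centrifuged at 13000g for 10 min. Plasma was stored at -22 °C and analysed by HPLC. Three mice were used per time point, in triplicate. Values were not corrected for recovery.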

Mus musculus [3] = assay: In Vivo detection in Mice plasma after oral administration of 41.63 mg/kg detected in the form of AZT 5`-P after 2 hr; type: functional, organism-based; design: dose 41.63 mg/kg
Mus musculus [4] = assay: In Vivo detection in Mice brains after oral administration of 41.63 mg/kg detected in the form of AZT 5`-P after 2 hr; type: functional
Mus musculus [5] = assay: In Vivo detection in Mice brains after oral administration of 41.63 mg/kg detected in the form of AZT after 1 hr; type: functional
Mus musculus [6] = assay: In Vivo detection in Mice brains after oral administration of 41.63 mg/kg detected in the form of AZT phosphodiester 2 after 8 hr; type: functional
Mus musculus [7] = assay: In Vivo detection of total AZT in Mice plasma after oral administration of 58.33 mg/kg after 24 hr; type: functional, organism-based; design: dose 58.33 mg/kg; how it was run: as §1
Mus musculus [8] = assay: In Vivo detection in Mice plasma after oral administration of 58.33 mg/kg detected in the form of AZT phosphodiester 2 after 2 hr; type: functional, organism-based; design: dose 58.33 mg/kg; how it was run: as §1
Mus musculus [9] = assay: In Vivo detection of total AZT in Mice plasma after oral administration of 58.33 mg/kg after 4 hr; type: functional, organism-based; design: dose 58.33 mg/kg; how it was run: as §1
Mus musculus [10] = assay: In Vivo detection in Mice plasma after oral administration of 58.33 mg/kg detected in the form of AZT phosphodiester 3 after 24 hr; type: functional, organism-based; design: dose 58.33 mg/kg; how it was run: as §1
Mus musculus [11] = assay: In Vivo detection in Mice brains after oral administration of 58.33 mg/kg detected in the form of AZT phosphodiester 2 after 48 hr; type: functional
Mus musculus [12] = assay: In Vivo detection in Mice plasma after oral administration of 58.33 mg/kg detected in the form of AZT phosphodiester 3 after 2 hr; type: functional, organism-based; design: dose 58.33 mg/kg; how it was run: as §1
Mus musculus [13] = assay: In Vivo detection of total AZT in Mice brains after oral administration of 58.33 mg/kg after 48 hr; type: functional
How it was run: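 Male Swiss mice (18–20 g) dosed orally with a 3 mM solution in […] vehicle; decapitated at 0.5–48 h. Brains were homogenized in acetonitrile-water (3:1), centrifuged at 6000g for 40 min at 4 °C, lyophilized, redissolved in water and filtered (0.45 µm). Reversed-phase C18 column-switching HPLC with diode-array detection; standard spiking; vehicle-fed controls. Three mice per point, triplicates.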

Structure (SMILES)	Plasma content (Mus musculus [1]) [nM ml-1]	Plasma content (Mus musculus [2]) [nM ml-1]	Plasma content (Mus musculus [3]) [nM ml-1]	Brain content (Mus musculus [4]) [nM ml-1]	Brain content (Mus musculus [5]) [nmol/g]	Brain content (Mus musculus [6]) [nmol/g]	Plasma content (Mus musculus [7]) [nM ml-1]	Plasma content (Mus musculus [8]) [nM ml-1]	Plasma content (Mus musculus [9]) [nM ml-1]	Plasma content (Mus musculus [10]) [nM ml-1]	Brain content (Mus musculus [11]) [nmol/g]	Plasma content (Mus musculus [12]) [nM ml-1]	Brain content (Mus musculus [13]) [nM ml-1]
Cc1cn([C@H]2C[C@H](N=[N+]=[N-])[C@@H](COP(=O)(O)OCCO[C@H]3O[C@H](CO)[C@@H](O)[C@H](O)[C@@H]3O)O2)c(=O)[nH]c1=O	4.5	6.7	15	19.8	1.9	8.9							
CCCCCCCCCCCCCCCCOP(=O)(OCCO[C@H]1O[C@H](CO)[C@@H](O)[C@H](O)[C@@H]1O)OCC1OC(n2cc(C)c(=O)[nH]c2=O)CC1N=[N+]=[N-] (stereo partly drawn)							28.5	0	5.3	0	3.8	0	63.5
